Source: ChEMBL document CHEMBL1146533, “Antimicrobial and antiparasitic (+)-trans-hexahydrodibenzopyrans and analogues from Machaerium multiflorum” (J Nat Prod, 2003)
Values after ≈ are worked out from the molar mass of the structure shown. Active and inactive are the calls of the source. The calls are words filed in the database; no cut-off is given here.

Assays:
Aspergillus fumigatus [1] = assay: Antimicrobial activity against Aspergillus fumigatus ATCC 90906 by modified NCCLS method; assay type: functional, organism-based
Staphylococcus aureus [2] = assay: Antimicrobial activity against methicillin-resistant Staphylococcus aureus ATCC 43300 by modified NCCLS method; assay type: functional, organism-based
Staphylococcus aureus [3] = assay: Antimicrobial activity against Staphylococcus aureus ATCC 29213 by modified NCCLS method; assay type: functional, organism-based
Candida albicans [4] = assay: Antimicrobial activity against Candida albicans ATCC 90028 by modified NCCLS method; assay type: functional, organism-based
Candida albicans [5] = assay: Antifungal activity against Candida albicans ATCC 90028 at 50 ug/mL by modified NCCLS method; assay type: functional, organism-based
Cryptococcus neoformans = assay: Antimicrobial activity against Cryptococcus neoformans ATCC 90113 by modified NCCLS method; assay type: functional, organism-based
[6] = system: Mycobacterium intracellulare; assay: Antimicrobial activity against Mycobacterium intracellular by Alamar blue assay; assay type: functional, organism-based
Aspergillus fumigatus [7] = assay: Antimicrobial activity against Aspergillus fumigatus ATCC 90906 at 50 ug/mL by modified NCCLS method; assay type: functional, organism-based
[8] = system: Mycobacterium intracellulare; assay: Antimicrobial activity against Mycobacterium intracellular at 50 ug/mL by Alamar blue assay; assay type: functional
Vero = assay: Cytotoxicity against african green monkey Vero cells at 4.7 ug/mL; assay type: cell-based; conditions: chlorocebus sabaeus
[9] = Selectivity index, ratio of IC50 for african green monkey (Cercopithecus aethiops) Vero cells to IC50 for chloroquine-sensitive Plasmodium falciparum W2; assay type: toxicity, cell-based; conditions: read-out: Ratio IC50
How it was run: (§1)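 Selectivity index calculated as IC50 in Vero cells divided by IC50 against P. falciparum.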

Plasmodium falciparum [10] = assay: Antimalarial activity against chloroquine-sensitive Plasmodium falciparum D6; assay type: functional, organism-based
[11] = Selectivity index, ratio of IC50 for african green monkey (Cercopithecus aethiops) Vero cells to IC50 for chloroquine-sensitive Plasmodium falciparum D6; assay type: toxicity, cell-based; conditions: read-out: Ratio IC50; how it was run: as §1
Plasmodium falciparum [12] = assay: Antimalarial activity against chloroquine-resistant Plasmodium falciparum W2; assay type: functional, organism-based
Leishmania donovani = assay: Antileishmanial activity against Leishmania donovani promastigotes after 72 hrs; assay type: functional, organism-based

SMILES	MIC (Aspergillus fumigatus [1]) [µg/mL]	IC50 (Staphylococcus aureus [2]) [µg/mL]	MBC (Staphylococcus aureus [2]) [µg/mL]	MIC (Staphylococcus aureus [2]) [µg/mL]	IC50 (Staphylococcus aureus [3]) [µg/mL]	MBC (Staphylococcus aureus [3]) [µg/mL]	MIC (Staphylococcus aureus [3]) [µg/mL]	IC50 (Candida albicans [4]) [µg/mL]	MIC (Candida albicans [4]) [µg/mL]	IC50 (Cryptococcus neoformans) [µg/mL]	IC50 [6] [µg/mL]	MIC [6] [µg/mL]	Activity (Aspergillus fumigatus [7])	Activity (Vero)	selectivity ratio [9]	IC50 (Plasmodium falciparum [10]) [µg/mL]	selectivity ratio [11]	IC50 (Plasmodium falciparum [12]) [µg/mL]	IC50 (Leishmania donovani) [µg/mL]	IC90 (Leishmania donovani) [µg/mL]	other results
C=C(C)[C@H]1CC[C@H](C)C[C@@H]1c1c(O)cc(/C=C/c2ccccc2)cc1O [MACHAERIDIOL A]	12.5 (≈ 35.9 µM)	1 (≈ 2.87 µM)	3.13 (≈ 8.98 µM)	1.56 (≈ 4.48 µM)	1 (≈ 2.87 µM)	3.13 (≈ 8.98 µM)	1.56 (≈ 4.48 µM)	3.5 (≈ 10 µM)	50 (≈ 143 µM)	15 (≈ 43 µM)	7 (≈ 20.1 µM)	12.5 (≈ 35.9 µM)	inactive								Activity (Candida albicans [5]): inactive; Activity (Cryptococcus neoformans): inactive; MBC [8]: 50 µg/mL (≈ 143 µM)
C[C@@H]1C[C@@H]2c3c(O)cc(-c4cc5ccccc5o4)cc3OC(C)(C)[C@H]2C[C@H]1O [MACHAERIOL D]		30 (≈ 79.3 µM)			25 (≈ 66.1 µM)		50 (≈ 132 µM)														Activity (Aspergillus fumigatus [1]): inactive; Activity (Staphylococcus aureus [2]): inactive; Activity (Candida albicans [4]): inactive; Activity (Cryptococcus neoformans): inactive; Activity [6]: inactive
C[C@H]1CC[C@H]2[C@H](C1)c1c(O)cc(/C=C/c3ccccc3O)cc1OC2(C)C [MACHAERIOL C]	100 (≈ 274 µM)	0.7 (≈ 1.92 µM)	12.5 (≈ 34.3 µM)	1.56 (≈ 4.28 µM)	0.65 (≈ 1.78 µM)	6.25 (≈ 17.1 µM)	1.56 (≈ 4.28 µM)	20 (≈ 54.9 µM)		40 (≈ 110 µM)	20 (≈ 54.9 µM)		inactive	Non-toxic	1.3	3 (≈ 8.23 µM)	1.6	3.7 (≈ 10.2 µM)	6 (≈ 16.5 µM)	12 (≈ 32.9 µM)	
N=C(N)c1ccc(OCCCCCOc2ccc(C(=N)N)cc2)cc1 [PENTAMIDINE]																			0.42 (≈ 1.23 µM)	1.5 (≈ 4.41 µM)	
C[C@@H]1[C@H](O)[C@@H](C)/C=C/C=C/C=C/C=C/C=C/C=C/C=C/[C@H](O[C@@H]2O[C@H](C)[C@@H](O)[C@H](N)[C@@H]2O)C[C@@H]2O[C@](O)(C[C@@H](O)C[C@@H](O)[C@H](O)CC[C@@H](O)C[C@@H](O)CC(=O)O[C@H]1C)C[C@H](O)[C@H]2C(=O)O [AMPHOTERICIN B]	1.25 (≈ 1.35 µM)								0.31 (≈ 0.335 µM)												MIC (Cryptococcus neoformans): 0.63 µg/mL (≈ 0.682 µM)
C=C(C)[C@H]1CC[C@H](C)C[C@@H]1c1c(O)cc(-c2cc3ccccc3o2)cc1O [MACHAERIDIOL C]		3.5 (≈ 9.66 µM)	12.5 (≈ 34.5 µM)	6.25 (≈ 17.2 µM)	3 (≈ 8.28 µM)	12.5 (≈ 34.5 µM)	6.25 (≈ 17.2 µM)	45 (≈ 124 µM)		25 (≈ 69 µM)	10 (≈ 27.6 µM)	25 (≈ 69 µM)		Non-toxic	> 1.9	3.3 (≈ 9.1 µM)	> 1.4	2.5 (≈ 6.9 µM)	3 (≈ 8.28 µM)	10 (≈ 27.6 µM)	Activity (Aspergillus fumigatus [1]): inactive; Activity [8]: inactive
O=C(O)c1cn(C2CC2)c2cc(N3CCNCC3)c(F)cc2c1=O [CIPROFLOXACIN]			0.31 (≈ 0.936 µM)	0.31 (≈ 0.936 µM)	0.15 (≈ 0.453 µM)						0.45 (≈ 1.36 µM)	0.63 (≈ 1.9 µM)									
C=C(C)[C@H]1CC[C@H](C)C[C@@H]1c1c(O)cc(/C=C/c2ccccc2O)cc1O [MACHAERIDIOL B]	10 (≈ 27.4 µM)	2 (≈ 5.49 µM)	6.25 (≈ 17.1 µM)	6.25 (≈ 17.1 µM)	2.6 (≈ 7.13 µM)	6.25 (≈ 17.1 µM)	6.25 (≈ 17.1 µM)	2 (≈ 5.49 µM)	6.25 (≈ 17.1 µM)	3.5 (≈ 9.6 µM)			inactive	Non-toxic	> 22	0.64 (≈ 1.76 µM)	> 7.4	0.22 (≈ 0.604 µM)	0.9 (≈ 2.47 µM)	8 (≈ 21.9 µM)	Activity (Candida albicans [5]): inactive; Activity [6]: inactive
